Source: ChEMBL document CHEMBL5036380, “New Highly Potent NLRP3 Inhibitors: Furanochalcone Velutone F Analogues” (ACS Med Chem Lett, 2022)
The source made the active and inactive calls. No cut-off for these calls is given here.

Assays:
THP-1 [1] = experiment: Cytotoxicity against human THP-1 cells assessed as reduction in cell viability at 0.05 to 6.4 uM measured after 90 mins by CCK8 assay; assay type: cell-based; conditions: thp-1, 1.5 h, dose 0.05-6.4 µM
Outline: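 THP-1 cells preincubated with compound (0.05–6.4 μM) for 1.5 h; viability read by CCK8 assay.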

Spleen = experiment: Downregulation of IL-1beta level in spleen of LPS treated C57BL/6J mouse at 10 mg/kg, iv measured after 6 hrs by ELISA
[2] = Tmax in Sprague-Dawley rat at 10 mg/kg, iv measured up to 24 hrs by LC-MS/MS analysis; assay type: ADME, organism-based; conditions: in vivo
Outline: (§1)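 Single doses given intravenously (10 mg/kg) or orally (10, 30, 90 mg/kg); plasma levels quantified by LC/MS/MS at multiple time points. Parameters reported as mean values: AUC0–t, CL, Cmax, T1/2, Tmax, and %F based on AUC.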

[3] = Half life in Sprague-Dawley rat at 90 mg/kg, po measured up to 24 hrs by LC-MS/MS analysis; assay type: ADME, organism-based; conditions: in vivo; outline: as §1
[4] = target: T1, Interferon-inducible protein AIM2 (Homo sapiens) (UniProt O14862); experiment: Inhibition of AIM2 inflammasome activation in LPS-induced human THP-1 cells at 1 uM for 40 mins followed by […] stimulation for 6 h by ELISA; assay type: cell-based; conditions: time 400.0 min
T1 sequence (whole entry): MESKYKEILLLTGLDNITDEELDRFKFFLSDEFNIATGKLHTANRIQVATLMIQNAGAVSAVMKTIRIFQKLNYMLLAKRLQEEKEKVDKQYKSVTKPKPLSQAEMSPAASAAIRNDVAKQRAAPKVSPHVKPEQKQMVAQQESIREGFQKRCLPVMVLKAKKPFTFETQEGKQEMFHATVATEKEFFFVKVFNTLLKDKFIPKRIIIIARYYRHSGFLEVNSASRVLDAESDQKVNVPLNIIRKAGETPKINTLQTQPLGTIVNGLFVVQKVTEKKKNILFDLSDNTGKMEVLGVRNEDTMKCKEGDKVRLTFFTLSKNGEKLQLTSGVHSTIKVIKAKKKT

THP-1 [5] = experiment: Effect on IL-1beta expression in LPS-stimulated human THP-1 cells preincubated for 40 mins followed by LPS addition and measured after 3 hrs by Western blot analysis; assay type: functional, cell-based; conditions: time 220.0 min
Outline: (§2)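 THP-1 cells were given compound for 40 min, then primed with LPS for 3 h. Medium supernatant was analysed for TNF-α. Cell extracts were immunoblotted for pro-IL-1β and NLRP3.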

[6] = Oral bioavailability in Sprague-Dawley rat at 90 mg/kg measured up to 24 hrs by LC-MS/MS analysis; assay type: ADME, organism-based; conditions: in vivo; outline: as §1
[7] = Half life in Sprague-Dawley rat at 10 mg/kg, po measured up to 24 hrs by LC-MS/MS analysis; assay type: ADME, organism-based; conditions: in vivo; outline: as §1
[8] = Tmax in Sprague-Dawley rat at 90 mg/kg, po measured up to 24 hrs by LC-MS/MS analysis; assay type: ADME, organism-based; conditions: in vivo; outline: as §1
[9] = target: NACHT, LRR and PYD domains-containing protein 3 (Homo sapiens) (UniProt Q96P20); experiment: Inhibition of NLRP3 inflammasome activation in LPS/nigericin-treated human THP-1 cells assessed as blockade of […] caspase 1 p20 in LPS stimulation followed by pretreatment for 40 min before induced with nigericin for 40 min measured by western blot analysis; assay type: cell-based; conditions: time 80.0 min
Chain of NACHT, LRR and PYD domains-containing protein 3 (Homo sapiens) (Q96P20 whole entry, the tested form may be a part): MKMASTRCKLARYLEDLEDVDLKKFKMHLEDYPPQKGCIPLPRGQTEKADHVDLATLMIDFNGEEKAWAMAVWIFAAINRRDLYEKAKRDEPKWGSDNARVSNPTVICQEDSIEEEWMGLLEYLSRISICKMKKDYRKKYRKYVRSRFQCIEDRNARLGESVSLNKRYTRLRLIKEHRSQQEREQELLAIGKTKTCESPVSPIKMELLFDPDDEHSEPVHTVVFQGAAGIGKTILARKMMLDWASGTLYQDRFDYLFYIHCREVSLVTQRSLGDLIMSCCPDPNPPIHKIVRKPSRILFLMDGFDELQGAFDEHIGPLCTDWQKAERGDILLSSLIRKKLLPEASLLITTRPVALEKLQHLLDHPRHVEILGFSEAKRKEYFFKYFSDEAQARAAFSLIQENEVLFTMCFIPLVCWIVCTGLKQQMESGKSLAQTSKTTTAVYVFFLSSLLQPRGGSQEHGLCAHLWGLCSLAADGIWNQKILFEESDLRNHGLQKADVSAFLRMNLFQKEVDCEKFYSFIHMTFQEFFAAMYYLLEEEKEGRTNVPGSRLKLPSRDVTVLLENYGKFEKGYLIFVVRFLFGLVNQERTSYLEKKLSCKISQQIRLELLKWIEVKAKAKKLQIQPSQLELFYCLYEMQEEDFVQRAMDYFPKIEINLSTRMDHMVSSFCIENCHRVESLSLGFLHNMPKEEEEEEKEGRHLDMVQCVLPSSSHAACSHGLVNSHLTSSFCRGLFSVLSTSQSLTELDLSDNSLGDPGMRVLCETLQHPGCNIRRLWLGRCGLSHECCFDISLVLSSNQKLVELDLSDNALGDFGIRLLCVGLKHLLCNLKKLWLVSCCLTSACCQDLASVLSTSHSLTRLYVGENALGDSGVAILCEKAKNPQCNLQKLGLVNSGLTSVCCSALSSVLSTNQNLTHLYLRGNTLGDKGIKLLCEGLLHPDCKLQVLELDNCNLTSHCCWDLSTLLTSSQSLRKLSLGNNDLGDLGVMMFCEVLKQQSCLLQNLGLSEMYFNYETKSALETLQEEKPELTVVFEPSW
Outline: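 PMA-differentiated THP-1 cells were primed with LPS, exposed to graded compound doses for 40 min, then given nigericin for 40 min. Supernatants were immunoblotted for IL-1β and caspase-1. Cell extracts were immunoblotted for NLRP3, pro-IL-1β and pro-caspase-1.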

[10] = target: NLR family CARD domain-containing protein 4 (Homo sapiens) (UniProt Q9NPP4); experiment: Inhibition of NLRC4 inflammasome activation in LPS-induced human THP-1 cells at 1 uM for 40 mins followed by flagellin stimulation for 6 h by ELISA; assay type: cell-based; conditions: time 400.0 min
Chain of NLR family CARD domain-containing protein 4 (Homo sapiens) (Q9NPP4 whole entry, the tested form may be a part): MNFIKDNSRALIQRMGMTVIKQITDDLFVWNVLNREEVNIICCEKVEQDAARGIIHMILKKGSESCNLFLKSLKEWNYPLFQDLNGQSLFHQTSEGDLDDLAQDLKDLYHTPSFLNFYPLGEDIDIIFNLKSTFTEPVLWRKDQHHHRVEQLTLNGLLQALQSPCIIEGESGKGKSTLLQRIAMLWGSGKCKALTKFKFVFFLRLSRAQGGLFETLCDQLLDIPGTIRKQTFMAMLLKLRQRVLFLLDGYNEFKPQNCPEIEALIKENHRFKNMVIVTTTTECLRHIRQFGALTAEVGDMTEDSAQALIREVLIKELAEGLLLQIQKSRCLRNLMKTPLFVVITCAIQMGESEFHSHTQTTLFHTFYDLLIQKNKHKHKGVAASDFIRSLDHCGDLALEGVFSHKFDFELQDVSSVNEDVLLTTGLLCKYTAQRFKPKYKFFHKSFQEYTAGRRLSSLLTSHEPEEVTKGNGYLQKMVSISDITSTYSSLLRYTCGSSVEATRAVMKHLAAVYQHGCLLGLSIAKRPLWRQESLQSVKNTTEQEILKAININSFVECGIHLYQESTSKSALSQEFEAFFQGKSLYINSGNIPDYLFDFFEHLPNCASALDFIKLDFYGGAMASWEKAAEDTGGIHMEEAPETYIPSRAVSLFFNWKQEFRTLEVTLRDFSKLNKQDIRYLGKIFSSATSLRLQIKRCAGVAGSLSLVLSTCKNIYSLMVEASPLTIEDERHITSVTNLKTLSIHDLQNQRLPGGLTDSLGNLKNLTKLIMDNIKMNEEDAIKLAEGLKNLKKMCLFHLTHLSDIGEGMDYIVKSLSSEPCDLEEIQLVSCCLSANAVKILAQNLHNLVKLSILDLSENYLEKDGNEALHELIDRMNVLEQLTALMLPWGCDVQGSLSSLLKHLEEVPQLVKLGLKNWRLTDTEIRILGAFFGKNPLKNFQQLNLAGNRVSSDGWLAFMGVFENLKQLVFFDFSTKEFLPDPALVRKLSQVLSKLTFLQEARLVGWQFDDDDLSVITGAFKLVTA

[11] = AUC (0 to t) in Sprague-Dawley rat at 10 mg/kg, iv measured up to 24 hrs by LC-MS/MS analysis; assay type: ADME, organism-based; design: route intravenous, dose 10 mg/kg, time <=24; conditions: in vivo; outline: as §1
THP-1 [12] = experiment: Effect on TNFalpha expression in LPS-stimulated human THP-1 cells preincubated for 40 mins followed by LPS addition and measured after 3 hrs by Western blot analysis; assay type: functional, cell-based; conditions: time 220.0 min; outline: as §2
[13] = target: T1, Interferon-inducible protein AIM2 (Homo sapiens); experiment: Inhibition of AIM2 inflammasome activation in LPS-induced human THP-1 cells at 3 to 5uM for 40 mins followed by […] stimulation for 6 h by ELISA; assay type: cell-based
[14] = Oral bioavailability in Sprague-Dawley rat at 10 mg/kg measured up to 24 hrs by LC-MS/MS analysis; assay type: ADME, organism-based; conditions: in vivo; outline: as §1
THP-1 [15] = experiment: Effect on TNFalpha expression in LPS-stimulated human THP-1 cells at 1 uM preincubated for 40 mins followed by LPS addition and measured after 3 hrs by Western blot analysis; assay type: functional, cell-based; conditions: time 220.0 min; outline: as §2
[16] = Half life in Sprague-Dawley rat at 10 mg/kg, iv measured up to 24 hrs by LC-MS/MS analysis; assay type: ADME, organism-based; conditions: in vivo; outline: as §1
[17] = AUC (0 to t) in Sprague-Dawley rat at 30 mg/kg, po measured up to 24 hrs by LC-MS/MS analysis; assay type: ADME, organism-based; design: route oral, dose 30 mg/kg, time <=24; conditions: in vivo; outline: as §1
[18] = AUC (0 to t) in Sprague-Dawley rat at 10 mg/kg, po measured up to 24 hrs by LC-MS/MS analysis; assay type: ADME, organism-based; design: route oral, dose 10 mg/kg, time <=24; conditions: in vivo; outline: as §1
[19] = Tmax in Sprague-Dawley rat at 10 mg/kg, po measured up to 24 hrs by LC-MS/MS analysis; assay type: ADME, organism-based; conditions: in vivo; outline: as §1
[20] = Cmax in Sprague-Dawley rat at 30 mg/kg, po measured up to 24 hrs by LC-MS/MS analysis; assay type: ADME, organism-based; design: route oral, dose 30 mg/kg, time <=24; conditions: in vivo; outline: as §1
[21] = Oral bioavailability in Sprague-Dawley rat at 30 mg/kg measured up to 24 hrs by LC-MS/MS analysis; assay type: ADME, organism-based; conditions: in vivo; outline: as §1
[22] = Cmax in Sprague-Dawley rat at 10 mg/kg, iv measured up to 24 hrs by LC-MS/MS analysis; assay type: ADME, organism-based; design: route intravenous, dose 10 mg/kg, time <=24; conditions: in vivo; outline: as §1
[23] = Tmax in Sprague-Dawley rat at 30 mg/kg, po measured up to 24 hrs by LC-MS/MS analysis; assay type: ADME, organism-based; conditions: in vivo; outline: as §1
THP-1 [24] = experiment: Effect on ASC oligomerization in LPS/nigericin stimulated human THP-1 cells assessed as ASC specks in LPS stimulation for 3 hrs followed by pretreatment for 40 min before induced with nigericin for 40 min by ASC and DAPI staining based immunofluorescent microscopy; assay type: functional, cell-based; conditions: time 80.0 min
Outline: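 THP-1 cells were LPS-primed, treated with compound, then activated with nigericin. Endogenous ASC was visualized by immunofluorescence microscopy. The proportion of cells with ASC specks was counted, with NLRP3 KO THP-1 cells as comparison.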

[25] = target: NACHT, LRR and PYD domains-containing protein 3 (Homo sapiens) (UniProt Q96P20); experiment: Inhibition of NLRP3 in human THP-1cells assessed as increase in thermal stability at 100 uM by cellular thermal shift assay
[26] = Clearance in Sprague-Dawley rat at 10 mg/kg, iv measured up to 24 hrs by LC-MS/MS analysis; assay type: ADME, organism-based; conditions: in vivo; outline: as §1
[27] = Cmax in Sprague-Dawley rat at 10 mg/kg, po measured up to 24 hrs by LC-MS/MS analysis; assay type: ADME, organism-based; design: route oral, dose 10 mg/kg, time <=24; conditions: in vivo; outline: as §1
[28] = Cmax in Sprague-Dawley rat at 90 mg/kg, po measured up to 24 hrs by LC-MS/MS analysis; assay type: ADME, organism-based; design: route oral, dose 90 mg/kg, time <=24; conditions: in vivo; outline: as §1

Tmax [2]: 6.6 min
half-life [3]: 6.08 h
inhibition [4]: inactive
bioavailability [6]: 2.47%
half-life [7]: 7.43 h
Tmax [8]: 4.21 h
inhibition [9]: inactive
inhibition [10]: inactive
AUC(0-t) at 24 h [11]: 106 ng·h/mL
inhibition [13]: Dose-Dependent Effect
bioavailability [14]: 13.8%
half-life [16]: 3.13 h
AUC(0-t) at 24 h [17]: 15.8 ng·h/mL
AUCt [18]: 14.6 ng·h/mL
Tmax [19]: 2.11 h
Cmax [20]: 16.4 ng/mL
bioavailability [21]: 4.99%
Cmax [22]: 82 ng/mL
Tmax [23]: 1.26 h
inhibition [25]: Active
CL [26]: 2229.2 mL/min/kg
Cmax [27]: 3.35 ng/mL
Cmax [28]: 13.6 ng/mL
Compound: COc1cc(/C=C/C(=O)c2ccc(F)cc2)c(OC)cc1Br
Activity (THP-1 [1]): Non-Toxic
Activity (Spleen): Active
Activity (THP-1 [5]): inactive
Activity (THP-1 [12]): inactive
Activity (THP-1 [15]): inactive
Activity (THP-1 [24]): Active
